Data reported in ChEMBL document CHEMBL4706740, “Structure-Activity Study of Nitazoxanide Derivatives as Novel STAT3 Pathway Inhibitors” (ACS Med Chem Lett, 2021).
Calls of active or inactive are those of the source. No cut-off for these calls is given here.

How the values were obtained:
HeLa [1] = experiment: Induction of apoptosis in human HeLa cells assessed as early apoptotic cells at 20 uM incubated for 24 hrs by Annexin V-FITC/PI staining based flow cytometry (reference value: 2.84%); assay type: functional
[2] = Cytotoxicity against human HEK 293T cells assessed as cell growth inhibition at 10 uM measured after 48 hrs by MTT assay; assay type: cell-based
[3] = Half life in Sprague-Dawley rat at 25 mg/kg, IG; assay type: ADME, organism-based; conditions: in vivo, po
How it was run: (§1)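 Rats, n = 3 per group, received a single dose either intragastrically (25 mg/kg) or intravenously (5 mg/kg). Plasma concentration–time curves were used to derive t1/2α, t1/2β, Vd/F, CL/F, AUC0–∞, Tmax and Cmax. Absolute oral bioavailability was calculated from the ig and iv data.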

HeLa [4] = experiment: Induction of apoptosis in human HeLa cells assessed as necrotic cells at 10 uM incubated for 24 hrs by Annexin V-FITC/PI staining based flow cytometry (reference value: 0.02%); assay type: functional
HeLa [5] = experiment: Induction of cell cycle arrest in human HeLa cells assessed as accumulation at G2/M phase at 10 uM measured after 24 hrs by flow cytometry analysis (reference value: 11.81%); assay type: functional
HeLa [6] = experiment: Induction of cell cycle arrest in human HeLa cells assessed as accumulation at G2/M phase at 40 uM measured after 24 hrs by flow cytometry analysis (reference value: 11.81%); assay type: functional
Caco-2 = experiment: Antiproliferative activity against human Caco-2 cells assessed as cell growth inhibition measured after 48 hrs by MTT assay; assay type: functional, cell-based; conditions: Caco-2, 48 h
HeLa [7] = experiment: Induction of apoptosis in human HeLa cells assessed as necrotic cells at 20 uM incubated for 24 hrs by Annexin V-FITC/PI staining based flow cytometry (reference value: 0.02%); assay type: functional
[8] = biological target: Signal transducer and activator of transcription 3 (Homo sapiens) (UniProt P40763); experiment: Inhibition of STAT3 in human HeLa cells assessed as decrease in phosphorylation of STAT3 at Tyr705 upto 80 uM measured 15 to 120 mins by Western blot analysis; assay type: cell-based; conditions: dose microM <=80, time lower […], time upper […]
How it was run: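 Time course in HeLa cells given 80 μM compound, sampled from 15 min onward through multiple hours; parallel runs at 20 and 40 μM. Total cell lysates Western blotted for p-STAT3 (Tyr705), p-STAT3 (Ser727) and total STAT3.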

HeLa [9] = experiment: Induction of apoptosis in human HeLa cells assessed as viable cells at 20 uM incubated for 24 hrs by Annexin V-FITC/PI staining based flow cytometry (reference value: 92.45%); assay type: functional; conditions: read-out: Activity
[10] = Half life in Sprague-Dawley rat at 5 mg/kg, iv; assay type: ADME, organism-based; conditions: in vivo; how it was run: as §1
PC-3 = experiment: Antiproliferative activity against human PC3 cells assessed as cell growth inhibition measured after 48 hrs by MTT assay; assay type: functional, cell-based; conditions: PC-3, 48 h
HL-60 = experiment: Antiproliferative activity against human HL60 cells assessed as cell growth inhibition measured after 48 hrs by MTT assay; assay type: functional, cell-based; conditions: HL-60, 48 h
[11] = Apparent clearance in Sprague-Dawley rat at 5 mg/kg, iv; assay type: ADME, organism-based; conditions: in vivo, read-out: CL(app) (converted); how it was run: as §1
A549 = experiment: Antiproliferative activity against human A549 cells assessed as cell growth inhibition measured after 48 hrs by MTT assay; assay type: functional, cell-based; conditions: A549, 48 h
HeLa [12] = experiment: Induction of apoptosis in human HeLa cells assessed as early apoptotic cells at 40 uM incubated for 24 hrs by Annexin V-FITC/PI staining based flow cytometry (reference value: 2.84%); assay type: functional
HeLa [13] = experiment: Induction of apoptosis in human HeLa cells assessed as necrotic cells at 40 uM incubated for 24 hrs by Annexin V-FITC/PI staining based flow cytometry (reference value: 0.02%); assay type: functional
[14] = AUC (0 to infinity) in Sprague-Dawley rat at 25 mg/kg, IG; assay type: ADME, organism-based; parameters: route […], time infinity, dose 25 mg/kg; conditions: in vivo, po; how it was run: as §1
[15] = Cytotoxicity against human HEK-Blue IL-6 cells assessed as cell death at 80 uM; assay type: cell-based; conditions: hek-blue il-6, 80 µM
[16] = biological target: Signal transducer and activator of transcription 3 (Homo sapiens) (UniProt P40763); experiment: Inhibition of STAT3 in human HeLa cells assessed as decrease in phosphorylation of STAT3 at Tyr705 cells pretreated with Na3VO4 phosphatase inhibitor measured at 80 uM incubated for 1 hr by Western blot analysis; assay type: cell-based
How it was run: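 HeLa cells pretreated 15 min with 25 μM Na3VO4 (phosphatase inhibitor) before compound exposure. p-STAT3 (Tyr705) assessed by Western blot of total cell lysates with specific antibodies and compared with cells not given Na3VO4.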

HeLa [17] = experiment: Induction of cell cycle arrest in human HeLa cells assessed as accumulation at S phase at 10 uM measured after 24 hrs by flow cytometry analysis (reference value: 34.04%); assay type: functional
HeLa [18] = experiment: Induction of apoptosis in human HeLa cells assessed as late apoptotic cells at 10 uM incubated for 24 hrs by Annexin V-FITC/PI staining based flow cytometry (reference value: 4.7%); assay type: functional
[19] = biological target: Signal transducer and activator of transcription 3 (Homo sapiens) (UniProt P40763); experiment: Inhibition of STAT3 transcriptional activity in human HeLa cells assessed as downregulation of cyclin D1 expression upto 80 uM after 24 hrs by western blot analysis; assay type: cell-based; conditions: dose microM <=80, time […]
How it was run: (§2)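 HeLa cells treated 24 h with a concentration series. Total cell lysates probed by Western blot with specific antibodies for the STAT3 target gene products cyclin D1, c-Myc and survivin.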

[20] = biological target: Signal transducer and activator of transcription 3 (Homo sapiens) (UniProt P40763); experiment: Inhibition of STAT3 transcriptional activity in human HeLa cells assessed as downregulation of c-Myc expression upto 80 uM after 24 hrs by western blot analysis; assay type: cell-based; conditions: dose microM <=80, time […]; how it was run: as §2
[21] = Elimination Half life in Sprague-Dawley rat at 5 mg/kg, iv; assay type: ADME, organism-based; conditions: in vivo, read-out: beta t1/2 (converted); how it was run: as §1
[22] = Cmax in Sprague-Dawley rat at 5 mg/kg, iv; assay type: ADME, organism-based; parameters: route intravenous, dose 5 mg/kg; conditions: in vivo; how it was run: as §1
HeLa [23] = experiment: Induction of cell cycle arrest in human HeLa cells assessed as accumulation at G0/G1 phase at 40 uM measured after 24 hrs by flow cytometry analysis (reference value: 54.16%); assay type: functional
HeLa [24] = experiment: Cytotoxicity against human HeLa cells assessed as inhibition of cell viability measured after 48 hrs by MTT assay; assay type: functional, cell-based
How it was run: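 Growth was read by MTT assay and IC50 taken from dose–response curves. Values are averages of three independent experiments.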

HeLa [25] = experiment: Induction of cell cycle arrest in human HeLa cells assessed as accumulation at S phase at 20 uM measured after 24 hrs by flow cytometry analysis (reference value: 34.04%); assay type: functional
HeLa [26] = experiment: Induction of cell cycle arrest in human HeLa cells assessed as accumulation at S phase at 40 uM measured after 24 hrs by flow cytometry analysis (reference value: 34.04%); assay type: functional
HeLa [27] = experiment: Effect on Jak2 level in human Hela cells upto 80 uM after 24 hrs by Western blot analysis; assay type: functional, cell-based; conditions: dose microM <=80, time […]
[28] = Antiproliferative activity against human A375 cells assessed as cell growth inhibition measured after 48 hrs by MTT assay; assay type: functional, cell-based; conditions: A-375, 48 h
[29] = Apparent oral clearance in Sprague-Dawley rat at 25 mg/kg, IG; assay type: ADME, organism-based; conditions: in vivo, read-out: CL(app) (converted); how it was run: as §1
[30] = Antiproliferative activity against human U87MG cells assessed as cell growth inhibition measured after 48 hrs by MTT assay; assay type: functional, cell-based
[31] = Cytotoxicity against human HEK 293T cells assessed as cell growth inhibition at 50 uM measured after 48 hrs by MTT assay; assay type: cell-based

Chain of Signal transducer and activator of transcription 3 (Homo sapiens) (P40763 whole entry): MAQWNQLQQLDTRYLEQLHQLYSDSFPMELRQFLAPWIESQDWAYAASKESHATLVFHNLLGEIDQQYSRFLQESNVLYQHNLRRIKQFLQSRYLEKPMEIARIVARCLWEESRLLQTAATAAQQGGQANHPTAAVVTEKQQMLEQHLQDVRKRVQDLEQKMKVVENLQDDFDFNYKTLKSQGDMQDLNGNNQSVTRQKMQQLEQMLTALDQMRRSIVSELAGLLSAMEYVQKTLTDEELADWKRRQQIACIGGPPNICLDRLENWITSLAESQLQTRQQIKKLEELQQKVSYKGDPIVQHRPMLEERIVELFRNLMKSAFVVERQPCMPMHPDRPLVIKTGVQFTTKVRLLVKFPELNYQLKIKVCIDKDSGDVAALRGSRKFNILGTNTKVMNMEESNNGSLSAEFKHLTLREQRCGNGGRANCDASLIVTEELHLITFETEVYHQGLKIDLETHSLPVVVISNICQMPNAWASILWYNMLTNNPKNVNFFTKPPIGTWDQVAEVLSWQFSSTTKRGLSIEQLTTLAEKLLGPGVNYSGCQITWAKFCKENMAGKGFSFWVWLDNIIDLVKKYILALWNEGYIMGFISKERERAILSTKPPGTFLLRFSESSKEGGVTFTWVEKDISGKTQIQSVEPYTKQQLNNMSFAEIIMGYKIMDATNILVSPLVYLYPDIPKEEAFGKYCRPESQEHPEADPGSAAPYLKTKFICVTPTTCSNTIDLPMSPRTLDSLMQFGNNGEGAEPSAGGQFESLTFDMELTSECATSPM

## CC(=O)Oc1ccccc1C(=O)Nc1ncc([N+](=O)[O-])s1 [NITAZOXANIDE]
HeLa [1]
  Activity: 4.49%
[2]
  inhibition at 48 h, 10 µM: -3.3%
[3]
  half-life: 36 min
HeLa [4]
  Activity: 0.02%
HeLa [5]
  Activity: 9.59%
HeLa [6]
  Activity: 6.6%
Caco-2
  IC50: 26.8 µM
HeLa [7]
  Activity: 0.04%
[8]
  inhibition: inactive
HeLa [9]
  viability at 20 µM: 84.1%
[10]
  half-life: 3 min
PC-3
  IC50: 44.7 µM
HL-60
  IC50: 20.1 µM
[11]
  clearance: 8.33 mL/min/kg
A549
  IC50: > 50 µM
HeLa [12]
  Activity: 7.48%
HeLa [13]
  Activity: 0.06%
[14]
  AUC(0-inf): 3200 ng·h/mL
[15]
  Activity: Non-Toxic
[16]
  inhibition: Active
HeLa [17]
  Activity: 28.45%
HeLa [18]
  Activity: 5.32%
[19]
  inhibition: Dose-dependent effect
[20]
  inhibition: Dose-dependent effect
[21]
  half-life: 18 min
[22]
  Cmax: 2800 ng/mL
HeLa [23]
  Activity: 70.64%
HeLa [24]
  IC50: 35 µM
HeLa [25]
  Activity: 21.84%
HeLa [26]
  Activity: 22.76%
HeLa [27]
  Activity: inactive
[28]
  IC50: 31.8 µM
[29]
  CL/F: 105 mL/min/kg
[30]
  IC50: 30 µM
[31]
  inhibition at 48 h, 50 µM: 24.4%
